Assay results reported in ChEMBL document CHEMBL4513216, “Probing the Open Global Health Chemical Diversity Library for Multistage-Active Starting Points for Next-Generation Antimalarials” (ACS Infect Dis, 2020).

Assay: Toxicity liver stage against HepG2, at 10uM
Type: cell-based
Set-up: test concentration 10 uM, cell line HepG2-A16-CD81EGFP
Conditions: human, HepG2-A16-CD81EGFP cells; read-out: INHIBITION
Outline: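 Uninfected HepG2-A16-CD81EGFP cells, 3 × 10^3 per well, 1536-well, plated on prespotted compound at 10 μM final, parasite-free screening media added to match infected plates; puromycin 10 μM positive, DMSO 0.5% negative; run in parallel with 48 h PbLuc assay at 37 °C, 5% CO2; viability by CellTiter-Glo luminescence, normalized to controls.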

| SMILES | cytotoxicity at 10 µM [%] |
| --- | --- |
| CCC(=O)N1CCC(Cc2cc(Nc3ncccn3)ncn2)CC1 | -4.05 |
| OCC(O)CN(CCN1CCOCC1)Cc1ccco1 (stereo not given) | -4.7 |
| Cc1cc(C)nc(Nc2cccc(C3CCCN(C(C)C)C3)n2)n1 (stereo not given) | -19.4 |
| Cc1nn(C)c(C)c1OCC(=O)NCc1cccc(CO)c1 | -7.73 |
| Cc1cc(N2CCC(CC(N)=O)CC2)nc(-c2ccncc2)n1 | -7.22 |
| CN(CCc1nccs1)C(=O)CC1(O)CCCCC1 | -6.16 |
| Cc1nnc([C@@H]2CC[C@@H]3[C@@H](CCN3Cc3ccccn3)O2)o1 | 11.3 |
| Cc1ccsc1C(=O)N1CCCn2c(nc(CN(C)C)cc2=O)C1 | -0.385 |
| COc1cc(C(C#N)NC(=O)CC2=CCCCC2)cc(OC)c1OC (stereo not given) | 3.2 |
| N[C@H]1CN(C(=O)CCc2cc(Cl)no2)C[C@@H]1c1ccccc1 | -7.03 |
| Cc1nn(C)c(N2CCOCC2)c1CNC1CCc2ccccc2C1 (stereo not given) | -11.4 |
| COc1ccc(C(=O)N2CCN(C(=O)Cn3nccc3C)CC2)cc1 | 6.88 |
| COCCn1ccc2cc(NC(=O)COC)ccc21 | 0.82 |
| CCN(CCO)C[C@@H]1CN(c2cccc(C(F)(F)F)n2)C[C@@H]1CO | 0.855 |
| Cc1cnn(CC2CCCN2Cc2nnsc2Cl)c1 (stereo not given) | -8.72 |
| c1cnc(N2CCC3(CCN(Cc4ccncc4)CC3)CC2)nc1 | -1.85 |
| Cc1nnc(NC(=O)N2CCN(Cc3ccc(F)cc3)C(=O)C2)s1 | -0.392 |
| Cn1cc(N2CC3(CCN(Cc4cccnc4)CC3)OCC2=O)cn1 | -79.3 |
| O=C1CC(c2ccccc2C(F)(F)F)c2sc(N3CCOCC3)nc2N1 (stereo not given) | 9.18 |
| Cc1noc(-c2ccc(-n3ncc(C(=O)O)c3C)nc2)n1 | 0.748 |
| Cc1ccsc1CN1CCC(c2nnc(Cn3cccn3)n2C)CC1 | -2.97 |
| COc1ccc(C(=O)N2CCC(c3nccn3C(C)C)CC2)cc1OC | 1.52 |
| CC(=O)Nc1nc(C(=O)NCc2ccnc(N3CCCC3)c2)cs1 | -1.94 |

| SMILES | cytotoxicity at 10 µM [%] |
| --- | --- |
| CN(C)S(=O)(=O)N1C[C@H]2CC[C@@H](C1)N(C/C=C/c1ccc(F)cc1)C2 | -1.23 |
| Cc1cccc2nc(CSCc3nnnn3C(C)C)cn12 | 1.24 |
| Cc1ccsc1CN(C)Cn1nccc1-c1cccnc1 | 7.49 |
| CC(C)=CCC1(C(=O)O)CCCN(CCC(=O)NC2CC2)C1 (stereo not given) | -7.69 |
| Cc1oc(-c2cccs2)nc1C(=O)N1CCCC1Cn1cccn1 (stereo not given) | -7.22 |
| Cc1nc(C(C)NC(=O)COc2ccc(F)cc2)n[nH]1 (stereo not given) | 6.39 |
| COCCNC(=O)c1cccnc1Oc1ccc(Cl)cc1 | 6.99 |
| Cc1nc[nH]c1CN(Cc1ccccc1)C1CC(C)(C)NC(C)(C)C1 | 0.968 |
| Cc1ccc(CN2CCN(Cc3ccncc3)[C@@H]3CS(=O)(=O)C[C@@H]32)cc1 | 6.86 |
| Cc1cc(NC(=O)C(C)NCCn2cccn2)no1 (stereo not given) | 10.6 |
| Cc1nn(C)c(C)c1CC(=O)N1CCc2nnc(N(C)C)cc2C1 | -7.63 |
| CCc1nccn1C1CCCN(C(=O)c2cc3nc(C)ccc3o2)C1 (stereo not given) | -15.5 |
| OC(CN1CCN(Cc2cc(F)ccc2F)CC1)C1CC1 (stereo not given) | 0.353 |
| O=C(c1csc(-c2nnc[nH]2)n1)N1CCCCC1Cn1cccn1 (stereo not given) | -4.49 |
| CC1(C(=O)NCCCOc2ccccc2F)CC(=O)N2C=CC=CC2=N1 (stereo not given) | 2.28 |
| Cc1nc(CCN2CCC(Oc3ccccc3F)CC2)cs1 | 6.9 |
| COCCOCC(=O)N1CCC(O)(c2ccc3nc(C)ccc3c2)CC1 | -1.01 |
| Cc1ccc(CNC(=O)N2CCOCC2C2CC2)cc1F (stereo not given) | 10.4 |
| CN1CC(=O)N(c2cccc(F)c2)CC12CCN(Cc1nccs1)C2 (stereo not given) | 2.08 |
| Cc1nc(C)n(C2CCCN(C(=O)CCCNc3ncccn3)C2)n1 (stereo not given) | -4.26 |
| COCCN1C[C@@H](C)[C@@]2(COCCN(C(=O)c3ccncc3)C2)C1 | 5.71 |
| COc1ccc(CN2C[C@@H]3OCCN(CC4CCCO4)[C@@H]3C2)cc1 (stereo not given in full) | -0.851 |
